zfTRPN1 agonist – zebrafish TRPN1 channel agonists, primary screen, cell-based, HEK293, calcium fluorescence; HEK293 zebrafish TRPN1-YFP, Fluo-8 calcium fluorescence; 100% = response to 87 µM carbachol; AID 1424, 2008; activation, % at 3 µM; 220,000 tested, 0.18% active;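 active = activation above its plate's cutoff, the mean activation of test wells on that plate plus 3 SD, cut at about 19% in these data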
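Control set: carbachol 87 µM as high control, DMSO as low control; system: HEK293 stable line with zebrafish TRPN1-YFP; read-out: % activation versus carbachol response; detection: intracellular calcium fluorescence with Fluo-8; doses: single test compound dose, 3 µM nominal, 0.3% DMSO; schedule: dye 1 h 37 °C plus 30 min RT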
GPR7 antagonist – GPR7 receptor antagonists, primary screen, cell-based, fluorescence, single concentration; inhibition, % at 4.4 µM; 290,000 tested, 1.1% active; Neuropeptides B/W receptor type 1 (Homo sapiens), P48145; GPR7-expressing cells, fluorescence antagonist assay; in the data active = inhibition above about 16%, passing the limit was not always enough;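 also: cells stimulated with the agonist NPW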
Target sequence (P48145 whole entry, looked up): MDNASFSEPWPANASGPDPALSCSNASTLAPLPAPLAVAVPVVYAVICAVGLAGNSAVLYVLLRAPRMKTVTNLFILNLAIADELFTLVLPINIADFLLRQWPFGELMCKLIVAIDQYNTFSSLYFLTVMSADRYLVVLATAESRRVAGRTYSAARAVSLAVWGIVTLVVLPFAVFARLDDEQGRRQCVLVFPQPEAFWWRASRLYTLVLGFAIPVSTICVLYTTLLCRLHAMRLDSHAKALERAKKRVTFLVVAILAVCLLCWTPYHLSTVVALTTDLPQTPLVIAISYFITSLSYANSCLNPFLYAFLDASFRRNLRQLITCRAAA
CHO parental Ca – ATP-evoked calcium signal inhibitors, parental CHO, primary screen, counter-screen for OX1R antagonist project, cell-based, fluorescence, Fluo-8 calcium dye; parental CHO-K1, ATP-induced calcium, Fluo-8 fluorescence; inhibition, % at 5.6 µM; 330,000 tested, 0.63% active; AID 463079, 2010;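 active = inhibition above that plate's mean sample inhibition plus 3 SD, cut at about 26% in these data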
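Assay system – parental CHO cells · Reagent – ATP stimulus · Detection – intracellular calcium via Fluo-8 no-wash fluorescent dye · Evaluation – percent inhibition of ATP-evoked calcium rise, normalized to controls · Controls – ATP wells versus no-ATP DMSO wells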
TRPML3 ag – human TRPML3 channel agonists, primary screen, cell-based, HEK293 TRPML3-YFP, Fluo-8 calcium fluorescence, 3 µM; AID 1448, 2008; Mucolipin-3 (Homo sapiens), Q8TDD5; 220,000 tested, 0.29% active; 100% = the carbachol control signal; activation, % at 3 µM;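 active = activation above its plate's cutoff, the mean activation of the plate's test wells plus 3 SD, cut at about 12% in these data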
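Test system: TRPML3-YFP stable HEK293 cells. Doses: single point at 3 µM. Incubation: dye loading 1 h 37 °C then 30 min ambient, 125 s read. Signal: Fluo-8 calcium dye fluorescence, ex 470-495, em 515-575 nm. Measure: percent activation from peak-to-basal fluorescence ratio, scaled between DMSO and carbachol.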
OX1R antag-1 – OX1R (HCRTR1) antagonists, primary screen, fluorescence, CHO/OX1R cells, Fluo-8 calcium, orexin A. Orexin/Hypocretin receptor type 1 (Homo sapiens), O43613. Fluo-8 calcium fluorescence. inhibition, % at 5 µM. 330,000 tested, 0.43% active. AID 434989, 2010;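 active = inhibition above its plate's threshold, mean inhibition of all tested compounds on the plate plus 3 SD, cut at about 37% in these data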
OX1R antag-2 – antagonists of human orexin 1 receptor (OX1R); Orexin/Hypocretin receptor type 1 (Homo sapiens), O43613; AID 485270, 2010; inhibition, % at 6.6 µM; 330,000 tested, 1.8% active; OX1R-expressing cells, FRET antagonist read-out; in the data active = inhibition mostly above about 38%, no sharp cut-off; inactive = mostly below about 40%
OX1R Fluo8 conf – OX1R (HCRTR1) antagonists, confirmation, fluorescence, CHO/OX1R cells, Fluo-8 calcium, orexin A | shares compounds with OX1R antag-1 | orexin A calcium Fluo-8 fluorescence | inhibition, % at 5 µM | 1,100 tested, 38% active | AID 492963, 2010; in the data active = inhibition above about 29%
CHO Ca triplic – ATP-evoked calcium inhibition in parental CHO, counter-screen for OX1R antagonist project, cell-based, fluorescence, CHO-K1, triplicate; inhibition, % at 5.6 µM; shares compounds with OX1R antag-1; ATP-induced calcium, Fluo-8 fluorescence; 1,100 tested, 9.3% active;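 active = inhibition above a per-plate limit, the mean inhibition of that plate's test compounds plus 3 SD, cut at about 25% in these data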
OX1R HTRF conf – OX1R (HCRTR1) antagonists, confirmation, cell-based, HTRF | shares compounds with OX1R antag-2 | OX1R-expressing cells, HTRF antagonist assay | inhibition, % at 6.6 µM | 1,800 tested, 49% active; in the data active = inhibition above about 55%;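 also: CHO cells expressing OX1R stimulated with orexin A at about EC80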
CHO-K1 HTRF – signal inhibition in parental CHO-K1 cells, counter-screen for OX1R antagonist project, cell-based, HTRF; shares compounds with OX1R antag-2; HTRF counterscreen; inhibition, % at 6.6 µM; 1,800 tested, 48% active; in the data active = inhibition above about 17%
Hits are given with their value; n = inactive; x = no result shown. Sampled rows, rich in hits. Any-hit rate of the full collection: about 3.2%.

SMILES	zfTRPN1 agonist	GPR7 antagonist	CHO parental Ca	TRPML3 ag	OX1R antag-1	OX1R antag-2	OX1R Fluo8 conf	CHO Ca triplic	OX1R HTRF conf	CHO-K1 HTRF
Cc1cccc(/C=N/NC(=O)c2cc3c(s2)-c2ccccc2CC3)c1	n	n	n	n	81.2	87.2	91.7	n	84.6	n
Cc1ccc(NC(=S)NCc2ccccc2)cc1S(=O)(=O)N1CCCCC1	n	n	n	n	n	n	x	x	x	x
CCc1ccc(NC(=O)CSc2nc(O)cc(=O)n2C2CCCC2)cc1	n	n	n	n	n	n	x	x	x	x
O=C(N/N=C/c1c[nH]c2ccccc12)c1ccc(Br)cc1	x	n	n	x	n	n	x	x	x	x
COc1ccccc1C(=O)NCCc1c(C)[nH]c2c(C)ccc(F)c12	n	n	n	n	n	50.1	n	n	n	n
Cn1c2ccccc2c2cc(/C=N/NC(=O)c3ccccc3F)ccc21	x	n	n	x	n	102.4	n	n	94.4	n
COc1ccc(OCC(O)CNS(=O)(=O)c2cccs2)cc1 (stereo unspecified)	x	n	n	x	n	n	x	x	x	x
COc1ccccc1N(CC(=O)NCCC1=CCCCC1)S(=O)(=O)c1ccccc1	n	n	n	n	62.8	84.9	45.1	n	86.9	n
CC1(C)CC(=O)/C(=C(\O)Cc2ccccc2)C(=NCCCCCC(=O)O)C1	n	n	n	n	n	n	x	x	x	x
CC(=O)c1cccc(NC(=O)COc2cc3oc(=O)c(CC(C)O)c(C)c3cc2Cl)c1 (stereo unspecified)	n	n	n	n	n	n	x	x	x	x
Cc1cccc(NS(=O)(=O)c2cc3c4c(c2)C(C)C(=O)N4CCC3)c1 (stereo unspecified)	x	n	n	x	n	n	n	n	x	x
COc1ccccc1-n1c(SCC(=O)Nc2ccc(NC(C)=O)cc2)nc2c([nH]c3ccccc32)c1=O	x	n	n	x	n	n	x	x	x	x
CN(C)S(=O)(=O)c1cccc(C(=O)Nc2cc(Cl)ccc2O)c1	n	n	n	n	n	n	x	x	x	x
O=C(CNC(=O)c1ccc(Oc2ccccc2)cc1)OCc1ccc(Br)cc1	n	n	n	n	n	n	n	n	x	x
CCCC/C(O)=C1\C(=O)CC(C)(C)CC1=Nc1ccccc1OC	n	n	n	n	n	n	x	x	x	x
Cc1cc(Br)cc2c1NC(=O)C2(c1c(C)n(C)n(-c2ccccc2)c1=O)c1c(C)n(C)n(-c2ccccc2)c1=O	n	n	n	n	n	69.2	57.0	n	71.5	n
Cc1cc(C(=O)CN2C(=O)NC3(CCCc4sccc43)C2=O)c(C)n1-c1ccccc1 (stereo unspecified)	n	n	n	n	38.3	85.2	34.8	n	79.8	n
Cc1c(NS(=O)(=O)c2cccc(C(=O)OCC(=O)N(C)C3CCCCC3)c2)c(=O)n(-c2ccccc2)n1C	n	n	n	n	37.3	98.3	57.6	n	89.7	n
CN(Cc1ccccc1)C(=O)Cn1c(=O)oc2cc(S(=O)(=O)NCc3ccccc3)ccc21	n	n	n	n	n	48.1	47.2	n	87.8	n
COc1ccc(/C=C/c2nc(N)nc(-c3ccccc3O)n2)cc1OC	n	n	n	n	63.1	86.7	69.5	n	91.8	n
COCCNC(=O)C(c1ccc(C)cc1)N(Cc1cccs1)C(=O)CCC(=O)Nc1ccccn1 (stereo unspecified)	x	n	n	x	n	75.3	n	n	82.1	n
CC(C)(CNC(=O)c1ccc([N+](=O)[O-])c(Cl)c1)CNC(=O)c1ccc([N+](=O)[O-])c(Cl)c1	n	n	n	n	41.2	84.6	n	n	n	18.1
CCNc1nc2c(c(=O)[nH]c(=O)n2C)n1CCCc1ccccc1	x	n	n	x	n	n	n	n	x	x
CCn1c(Cn2nnc(-c3ccccc3)n2)nnc1SCC(=O)Nc1ccccc1	n	n	n	n	n	50.0	n	n	56.0	n
O=C(COC(=O)Cc1ccc(S(=O)(=O)N2CCOCC2)s1)Nc1ccccc1	x	x	n	x	n	n	x	x	x	x
SMILES	zfTRPN1 agonist	GPR7 antagonist	CHO parental Ca	TRPML3 ag	OX1R antag-1	OX1R antag-2	OX1R Fluo8 conf	CHO Ca triplic	OX1R HTRF conf	CHO-K1 HTRF
COc1ccc(NC(=O)N(C)C[C@H]2Oc3c(NC(=O)Cc4ccccc4)cccc3C(=O)N([C@H](C)CO)C[C@@H]2C)cc1	x	x	n	x	n	n	x	x	x	x
O=C(NC1CCCCC1)C(c1ccc(Cl)cc1)N(C(=O)c1ccccn1)c1cccnc1 (stereo unspecified)	n	n	n	n	n	n	x	x	x	x
Cc1cccc(-c2cc3nc(-c4ccccc4)cc(N4CCC5(CC4)OCCO5)n3n2)c1	n	n	n	n	47.3	63.7	n	n	69.5	n
O=C1OC(/C=C/c2ccccc2)=NC/1=C\c1cccnc1	n	n	n	n	50	n	n	n	x	x
CC1CCC/C(=N\NC(=S)Nc2ccccc2)C1 (stereo unspecified)	n	n	n	n	n	n	n	n	x	x
Fc1cc(F)c2nc(N3CCCC3)sc2c1	n	n	n	n	n	n	x	x	x	x
CCOC(=O)c1ccc2[nH]c3c(c2c1)CCCC3	x	n	n	x	n	77.7	n	n	n	n
Cc1ccc(C)c(OCC(=O)N/N=C/c2c(C)nn(-c3ccccc3)c2Cl)c1	n	n	n	n	n	n	n	n	x	x
CCn1c2ccccc2c2cc(NC(=O)c3cccc(OC)c3OC)ccc21	n	n	n	n	64.3	86.6	74.5	n	90.8	n
CCCCc1ccc(S(=O)(=O)NCCc2ccncc2)cc1	n	n	n	n	n	76.0	n	n	n	n

From PubChem
